Results on one compound are retold here after ChEMBL document CHEMBL4145619, “Computer-Assisted Discovery of Retinoid X Receptor Modulating Natural Products and Isofunctional Mimetics” (J Med Chem, 2018).

Calls of active or inactive are those of the source. No cut-off for these calls is given here.

This assay addresses T1, Retinoic acid receptor RXR-beta (Homo sapiens) (UniProt P28702).
T1 sequence (whole entry): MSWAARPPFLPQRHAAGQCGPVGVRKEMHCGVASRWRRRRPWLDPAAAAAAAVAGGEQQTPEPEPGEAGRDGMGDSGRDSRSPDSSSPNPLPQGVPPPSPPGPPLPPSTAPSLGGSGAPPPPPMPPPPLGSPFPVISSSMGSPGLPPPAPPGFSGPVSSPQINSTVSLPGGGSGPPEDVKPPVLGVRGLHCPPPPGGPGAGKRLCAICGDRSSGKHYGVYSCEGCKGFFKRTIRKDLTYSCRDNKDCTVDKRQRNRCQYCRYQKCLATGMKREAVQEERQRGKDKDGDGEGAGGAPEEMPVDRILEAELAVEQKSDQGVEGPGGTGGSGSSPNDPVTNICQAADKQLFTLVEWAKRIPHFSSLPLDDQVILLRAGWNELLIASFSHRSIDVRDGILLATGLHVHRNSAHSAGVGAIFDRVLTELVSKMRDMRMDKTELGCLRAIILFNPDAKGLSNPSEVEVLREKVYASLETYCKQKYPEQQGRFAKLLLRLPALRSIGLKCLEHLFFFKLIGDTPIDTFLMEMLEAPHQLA
The assay can be described thus: Transactivation of human Gal4-fused RXRbeta LBD expressed in HEK293T cells at 30 uM after 12 to 14 hrs by dual-glo luciferase assay. In kind it is cell-based. An outline of the steps: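 Single-concentration selectivity profiling in Gal4-hybrid reporter gene assays in HEK293T cells. Each nuclear receptor construct (RAR, PPAR, LXR, FXR, CAR, VDR, PXR, RXR) was tested at 30 μM.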

Take `CC1=C2[C@H](/C=C(\C)C(=O)O)CC[C@@H](C)[C@H]2CC1` [VALERENIC ACID]: the result was Active.
